High-throughput results (PubChem BioAssay)
This is a sample that favours compounds with a hit; in the whole collection about 2% have one here.
eIF4E 4G PPI: blocks eIF4E binding to eIF4G; AID 782; 220,000 compounds, 0.37% hits; inhibition, % at 21.7 µM; TR-FRET eIF4E-eIF4GI(517-606) binding, 2 h;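 note: 0% = full FRET control wells and 100% = background wells lacking eIF4GI fragment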
Diaphorase act: counter-screen for diaphorase-based assays: diaphorase activators and chemical reducers. Diaphorase/resazurin coupled assay, resorufin fluorescence, 16 min; stronger effect = higher value; 1 = vehicle wells, 0 = NADH-free wells. activation factor at 20 µM. 190,000 compounds, 0.005% hits. AID 1229;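 active = diaphorase activity raised at least twofold by the compound at 20 µM; inactive = activation factor below 2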
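Material: Clostridium kluyveri diaphorase, purified enzyme; Quantity: enzyme 0.07 U/mL final; Medium: HEPES pH 7.4 buffer with MgCl2 and Tween 20; Dosing: single compound dose of 20 µM, 1% DMSO final; Schedule: 16 min reaction at room temperature; Measured by: red resorufin fluorescence at 544/590 nm excitation/emission.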
Hck Nef HTS: inhibitors of human Hck kinase activated by Nef. P08631. Recombinant Hck-YEEI plus Nef, Z-Lyte FRET kinase assay. inhibition, % at 20 µM. 220,000 compounds, 0.68% hits. AID 463187;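 active = Hck-Nef kinase inhibition above about 50%, limit read from the data; inactive = inhibition below that limit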;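 note: 0% = DMSO with Hck plus Nef and 100% = Hck alone without Nef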
Target sequence (P08631 whole entry, looked up): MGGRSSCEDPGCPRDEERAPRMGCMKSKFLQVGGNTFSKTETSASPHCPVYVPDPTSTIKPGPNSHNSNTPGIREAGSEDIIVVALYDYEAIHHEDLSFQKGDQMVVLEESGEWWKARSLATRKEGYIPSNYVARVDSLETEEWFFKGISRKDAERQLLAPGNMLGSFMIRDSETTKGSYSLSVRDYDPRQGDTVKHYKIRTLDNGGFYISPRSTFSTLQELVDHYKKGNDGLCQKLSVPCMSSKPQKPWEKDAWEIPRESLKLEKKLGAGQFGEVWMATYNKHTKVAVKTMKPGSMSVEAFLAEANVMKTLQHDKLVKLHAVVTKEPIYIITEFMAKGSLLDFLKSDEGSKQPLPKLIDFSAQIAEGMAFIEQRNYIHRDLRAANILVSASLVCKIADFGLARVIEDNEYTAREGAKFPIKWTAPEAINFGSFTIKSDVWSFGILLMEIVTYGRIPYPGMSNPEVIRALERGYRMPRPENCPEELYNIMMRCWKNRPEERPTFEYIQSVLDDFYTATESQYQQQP
14-3-3 Bad PPI: disrupts binding of bovine 14-3-3 zeta to phospho-Bad peptide. AID 781. TR-FRET 14-3-3zeta/Dy647-pBad peptide displacement, 1 h. inhibition, % at 21.7 µM. P63103. 220,000 compounds, 0.71% hits;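 active = inhibition above about 70%, limit read from the data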;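 note: 0% = full 14-3-3 plus peptide FRET controls and 100% = background without 14-3-3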
NCF1 inh: p47phox (human) inhibition; P14598; p47phox/p22phox peptide binding, fluorescence polarization, 2 h; inhibition, % at 24.7 µM; 220,000 compounds, 0.53% hits; AID 1274;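 note: 0% = p47phox with labelled peptide and 100% = labelled peptide alone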
An asterisk follows results filed as active; . = no result given; + = active, no number; [ ] = remark or other dose.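 Rule for the calls, unless noted: active = inhibition above about 30% (limit read from the data); inactive = the rest.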

SMILES	eIF4E 4G PPI	Diaphorase act	Hck Nef HTS	14-3-3 Bad PPI	NCF1 inh
COc1ccc2ccccc2c1CN1CCN(Cc2ccccc2)CC1	-1.4	0.9	1.8	91.2*	-9.3
Cc1ccc(N=Nc2ccc(O)c(/C=N\NC(=O)c3ccc(N)cc3)c2)cc1C	-25.4	1	34.5	85.0*[fluorescence artefact?]	-6.3
COc1ccc(/C=N/n2cnc3c([nH]c4ccccc43)c2=O)cc1COc1ccccn1	10.1	0.8	5.9	5.7	-33.1
O=C(O)c1cccc(NC(=O)C2CC(=O)N(Cc3ccccc3)C2)c1 (configuration not stated)	-5.2	0.9	-0.6	76.5*	6.4
O=C(Nc1ccccn1)c1cc(-c2cccc(Cl)c2)nc2ccccc12	-0.8	1	-16.9	11.4	-5.0
CC(=O)Nc1ccc(C(=O)Nc2cccc(-c3cnc4ccccc4n3)c2)cc1	35.7*	0.9	46.3	81.4*	33.3*
O=C1N/C(=C\c2ccc(O)cc2)C(O)=C1C=NCc1ccccc1	-2.2	0.9	69.3*	-5.7	-13.7
CCc1cc(=O)oc2c(CN3CCCC3)c(O)c(Cl)cc12	.	0.9	102.3*	.	.
O=C(COC(=O)c1ccc(Cl)cc1O)NCCN1C(=O)CSC1=O	-7.5	.	2.4	96.9*	1.3
Cc1ccc(-c2csc(C3=C(O)CN(NC(=O)c4ccc([N+](=O)[O-])cc4)C3=N)n2)cc1	-1.0	1	1.1	5.9	-8.9
CC(=O)N1CCc2cc(C(=O)CN3CCCCC3)ccc21	-0.2	0.8	2.5	-7.0	-0.8
COc1ccc(/C=C2\NC(=O)C(C=NCc3ccccc3)=C2O)cc1	6.2	0.8	6.3	-26.7	-6.4
Cc1cccc(NNC(N)=S)c1C	2.1	0.7	9.0	-5.9	0.4
Cc1ccc2nc(-c3ccc(NC(=O)CNC4CC4)cc3)sc2c1	5.5	0.9	18.5	80.3*	4.7
COCCCNC(=O)c1c(N)n(-c2cccc(S(N)(=O)=O)c2)c2nc3ccccc3nc12	-7.5	0.7	64.5*	-2.4	-10.9
Cc1cccc(C2Nc3ccccc3C(=O)N2NC(=O)c2ccc([N+](=O)[O-])cc2)n1 (configuration not stated)	-0.4	0.9	1.6	73.5*	-2.1
COC(=O)c1ccccc1NC(=O)CCS(=O)(=O)c1ccc(Br)cc1	11.3	0.7	19.5	80.9*	-14.2
CCOC(=O)N1CCN(CC(=O)c2ccc3c(c2)CCN3C(C)=O)CC1	1.6	0.9	-0.7	-20.5	48.9*
CCOc1ccc2noc3c2c1C(=O)c1ccccc1-3	-9.0	0.7	7.4	10.8	44.2*
O=S(=O)(c1ccc(Br)s1)N1CCN(c2ccccn2)CC1	4.3	0.8	1.5	85.3*	9.1
COCCn1nnnc1C(c1ccc2ncccc2c1)N1CCN(c2ccccc2F)CC1 (configuration not stated)	2.2	1	0.6	76.1*	1.0
CCOC(=O)C1=C(O)c2ccccc2C(=O)/C1=C\c1ccc(CC)cc1	6.4	0.7	0.1	0.2	56.4*
C#Cc1ccc([C@@H]2C=C(C(=O)NC3CC3)O[C@H](OCCCCO)C2)cc1	97.4*	.	26.8	-3.9	-14.0
CC(=O)n1cc(Nc2ccccc2C(=O)O)c2ccccc21	-12.6	0.7	-1.2	29.3	-2.0
O=C(/C=C/c1ccco1)N(c1ccccn1)c1ccccn1	34.4*	0.7	26.9	2.0	-8.0
SMILES	eIF4E 4G PPI	Diaphorase act	Hck Nef HTS	14-3-3 Bad PPI	NCF1 inh
CCC(CC)NC(=O)COC(=O)c1ccc(NS(=O)(=O)c2ccc3c(c2)OCCO3)cc1	-10.7	0.9	6.2	6.8	2.5
CC(=O)Nc1ccc(C(=O)N(C)c2ccccc2)cc1	2.9	0.8	0.6	13.4	-1.8
O=C1CN(C(=O)c2cccs2)c2ccccc2N1	47.2*	0.9	3.4	52.8	4.4
O=C(O)C1CCCN1c1ncccn1 (configuration not stated)	-1.0	0.9	-1.1	-9.3	78.3*
COc1ccc2c(c1)O[C@H](c1ccc3c(c1)OCO3)[C@@H](OC(=O)Nc1cc(OC)c(OC)c(OC)c1)C2=O	-0.5	0.9	-5.6	80.6*[fluorescence artefact?]	1.9
COc1ccc(/C=N/NC(=O)CN(C2=NS(=O)(=O)c3ccccc32)c2ccccc2)cc1	5.1	0.9	2.3	8.8	30.6*
Nc1nc(Nc2cccc(Cl)c2)nc(NCCO)c1[N+](=O)[O-]	0.3	.	41.4	-2.4	-8.0
COC(=O)[C@H](CCSC)NC(=O)Nc1cc(OC)cc(OC)c1	-1.7	.	12.0	-2.0	-8.4
COc1ccc2c(CC(=O)O)cc(=O)oc2c1	2.9	.	34.6	8.6	-4.3
CC(C)CC(=O)N1CCN(CC2CC=CCC2)CC1 (configuration not stated)	4.1	0.8	5.1	76.8*	0.6
Cc1cc(NC(=O)Cn2cc([N+](=O)[O-])cn2)no1	-0.9	1	17.8	-11.6	4.3
COc1ccc(/C=[N+](\[O-])C2N(c3ccccc3)C(=S)SC2(C)C)cc1OC (configuration not stated)	0.5	.	1.3	-3.2	-5.5
Cc1cccn2c(=O)c3cc(C(=O)NCC4CCCO4)n(C)c3nc12 (configuration not stated)	.	.	29.9	.	.
CC(=O)c1c(C)[nH]c(C(=O)CSc2nnc(-c3ccco3)n2Cc2ccccc2)c1C	-23.4	0.8	-0.3	1.2	-17.9
CCN(c1ccccc1)S(=O)(=O)c1ccc(Cl)c(NC(=O)COC(=O)c2cc(O)c3ccccc3c2O)c1	-73.8	.	79.9*	10.6	-120.9
NC(=O)C1CCCN(Cc2ccc(Cl)cc2)C1 (configuration not stated)	4.2	1	0.1	72.4*	-2.5
COc1ccccc1NC(=O)c1c(N=Cc2ccccc2O)cnn1C	-5.1	0.9	20.8	-4.9	-14.7
O=C(Nc1ccc2nc(-c3ccccc3)[nH]c2c1)c1ccco1	1.1	0.9	-1.2	-10.5	-20.3
O=C(Nc1cc([N+](=O)[O-])ccc1F)c1cccs1	12.5	0.9	5.7	-10.6	75.2*
Cc1ccc(C2C(C#N)=C(N)OC3=C2C(=O)CC(C)(C)C3)s1 (configuration not stated)	-9.4	.	20.5	-3.4	-7.7
CCN(CC)C(=O)C1CCCN(Cc2ccccc2)C1 (configuration not stated)	-7.8	0.8	-6.8	79.7*	1.7
COc1ccc(C(=O)Nc2ccc3oc(Cc4ccc(Cl)cc4)nc3c2)cc1OC	52.8*	0.8	0.8	-0.1	-34.9
CC(CCc1ccccc1)N(C)CC(O)c1cccc([N+](=O)[O-])c1 (configuration not stated)	6.6	.	15.8	-8.4	-0.4
COc1cc(C(=O)NCc2ccc(C(=O)NCC(OC)OC)cc2)cc(OC)c1OC	63.5*	1	11.7	72.2*	-2.3
NS(=O)(=O)c1ccc(NC(=O)Nc2ccc(C(F)(F)F)cc2)cc1	5.2	.	8.9	-3.5	-24.7
